GASC-1 inh – blocks human GASC-1 demethylase activity; inhibition, % at 2.35 µM; Q9H3R0; AID 2099; 330,000 tested, 0.069% active; GST-JMJD2C(1-420) H3K9me3 demethylation, DELFIA europium;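 active means more than half of a compound's replicate wells show inhibition beyond 50%, single wells judged on their own value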;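 further: signal counts dimethyl H3K9 product captured on neutravidin plate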
Arr AP2 block – inhibitors of human beta-arrestin and AP2 interaction; FITC-arrestin peptide / GST-AP2 beads, flow cytometry; AP2 beta2 appendage carries R879A mutation; inhibition, % at 10 µM; 340,000 tested, 0.31% active;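 active means inhibition above a set limit, near 3 SD of compounds lacking own fluorescence, cut at about 54% in these data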
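Assay system: GST-AP2 R879A bound to glutathione beads, E. coli-expressed; Medium: PBS with 0.05% Tween 20 and 0.1% BSA; Also added: fluorescein-tagged arrestin peptide at 50 nM final; Timing: 12 min plus 1 h, RT; Measured by: flow cytometry, FL1 (488/535 nm); Evaluation: percent drop in bead-associated FITC signal.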
SENP1 inh – SENP1 (human) catalytic domain inhibition; Q9P0U3; recombinant SENP1 catalytic domain, CyPet-SUMO1-YPet FRET cleavage; inhibition, % at 10 µM; 360,000 tested, 0.21% active;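 active means inhibition at least 30% at 10 µM, raw YFP signal under a set limit, fluorescence ratio 0.5 to 1.5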
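Assay system – human recombinant His6-tagged SENP1 catalytic domain enzyme · Input – SENP1 enzyme, 20 pM final · Buffer or medium – Tris pH 8 buffer plus EDTA, NaCl, BME, BSA, NP40, catalase · Schedule – 50 min reaction at room temperature · Technique – FRET read of cyan and yellow fluorescence · Control set – no-enzyme wells low, DMSO-plus-enzyme wells high control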
FAS-TE inh – blocks the thioesterase domain of human fatty acid synthase; P49327; recombinant FAS-TE, OMFH fluorogenic substrate, fluorescence endpoint; inhibition, % at 15 µM; 360,000 tested, 0.67% active; AID 602261;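 active means compounds whose normalised, plate-corrected inhibition of enzyme fluorescence in the single-dose primary screen is 50% or more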
FAS-TE inh conf – confirmation of human fatty acid synthase thioesterase inhibitors; shares compounds with FAS-TE inh; recombinant FAS-TE, OMFH fluorogenic substrate, fluorescence; inhibition, % at 15 µM; 2,300 tested, 45% active; AID 624325;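 active means compounds inhibiting the enzyme by at least 50% at 15 µM in any one of the replicates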
Numbers stand for hits; – = inactive; ? = inconclusive; · = no result shown. This is a sample that favours compounds with a hit; in the whole collection about 1.1% have one here.

SMILES	GASC-1 inh	Arr AP2 block	SENP1 inh	FAS-TE inh	FAS-TE inh conf
Cc1ccc(S(=O)(=O)N2CCN(c3ccnc4cc(Cl)ccc34)CC2)cc1	–	–	–	63.7	–
Cc1ccc(C(=O)NCCSCc2ccc(Cl)cc2Cl)cc1[N+](=O)[O-]	–	–	–	51	–
N#Cc1sc(C(N)=O)c(-c2ccccc2)c1-c1ccccc1	–	–	–	–	·
COc1cc(Br)ccc1NC(=O)c1ccccc1-c1ccccc1C(=O)O	–	–	–	–	·
CCOC1=C2[C@H](c3ccccc3F)N(S(=O)(=O)c3ccc(C)cc3)C[C@H]2n2c(=O)n(-c3ccccc3)c(=O)n2C1	·	·	–	75	–
CCC(C)[C@H](NC(=O)N1CC(=O)Nc2ccccc21)C(=O)N[C@H](Cc1c[nH]c2ccccc12)C(=O)O (stereo not given in full)	–	–	–	–	·
O=C(Nc1ccccc1F)c1c[nH]c(=O)[nH]c1=O	–	–	–	–	·
CCn1c(=O)c([N+](=O)[O-])c(N2CCN(Cc3ccc4c(c3)OCO4)CC2)c2ccccc21	–	–	–	87.8	80.8
Cc1ccc(-c2csc(NC(=O)c3cc([N+](=O)[O-])ccc3N3CCOCC3)n2)cc1	–	–	–	71	–
C/C=C/c1ccc(OCC(=O)OCC2=C(C(=O)OCC)C(C)NC(=O)N2)c(OC)c1 (stereo not given)	?	–	–	–	·
COCCNc1nnc(SCC(=O)N(C)c2c(N)n(Cc3ccccc3)c(=O)[nH]c2=O)s1	–	–	–	–	·
CN(Cc1cccs1)C(=O)Cn1cnc2cc([N+](=O)[O-])ccc2c1=O	–	–	–	53	55
COc1cccc(-c2cc3nc4c(c(N5CCC6(CC5)OCCO6)n3n2)CCC4)c1	–	–	–	54.6	–
O=C(/C=C/c1cccc([N+](=O)[O-])c1)N1CCN(c2ccc(F)cc2)CC1	–	–	–	79.7	80.5
O=C(Nc1cc(-c2nc3ccccc3s2)ccc1Cl)c1ccc2c(c1)OCO2	–	–	–	–	·
CN(C(=O)CN1C(=O)c2ccc([N+](=O)[O-])cc2C1=O)C1CCCCC1	–	–	–	–	·
O=C(C1CCN(S(=O)(=O)c2cccc3nonc23)CC1)N1CCCCC1	–	–	–	–	·
CCN(Cc1nc2ccccc2c(=O)[nH]1)Cc1cc(=O)oc2cc(OC)ccc12	·	–	–	–	·
O=C(CN(Cc1ccc2c(c1)OCO2)C(=O)CNC(=O)c1ccco1)NC1CCCCC1	–	–	–	–	·
CC(C)c1ccc(NC(=O)c2snc3ccc(Cl)cc23)cc1	–	–	–	58.2	–
COc1ccc(-c2cc3nc(-c4ccccc4)cc(N4CCC5(CC4)OCCO5)n3n2)cc1	–	–	–	52.3	–
COc1ccc(/C(O)=C2/C(=O)C(=O)N(CCN3CCOCC3)C2c2ccccn2)cc1 (stereo not given)	·	–	–	–	·
CC(C)n1c2ccccc2c2cc([N+](=O)[O-])ccc21	–	–	–	–	·
NC(=O)[C@H]1CC2(CC(c3cccc(NC(=O)CC(c4ccccc4)c4ccccc4)c3)=NO2)CN1C(=O)C(c1ccccc1)c1ccccc1 (stereo not given in full)	–	–	–	67.3	–
COc1ccc(-c2cc(=O)oc3c(C)c(OCc4nn[nH]n4)ccc23)cc1	–	–	–	62	69
SMILES	GASC-1 inh	Arr AP2 block	SENP1 inh	FAS-TE inh	FAS-TE inh conf
CCS(=O)(=O)c1ccc2oc(Nc3ccc(OC)cc3)nc2c1	–	–	–	–	·
COc1cccc(CNC[C@H]2O[C@@H](n3cnc(C(N)=O)n3)[C@H](O)[C@@H]2O)c1OCc1ccc(F)cc1Cl	·	–	–	–	·
CC(=O)c1ccc(NC(=O)[C@@]2(CC(=O)O)CC(/C=C/c3ccccc3)=NO2)cc1	–	–	–	–	·
O=C1OCCN1c1c(-c2ccccc2)c(-c2cccs2)nc2c(-c3ccccc3)cccc12	–	–	–	52.0	–
COc1ccc(C(NC(=O)c2ccc(=O)[nH]c2)C(=O)Nc2ccc(C(C)C)cc2)cc1 (stereo not given)	–	–	–	–	·
COc1ccc(-c2ccc3c(c2)S(=O)(=O)c2cccc(C(=O)NC[C@@H]4CCCO4)c2C3=O)cc1OC	·	–	–	–	·
O=C(Nc1ccccc1Cl)c1ccc2c(=O)n3c(nc2c1)CCC3	–	–	–	–	·
O=C(O)c1ccc(Cl)c(NC(=S)NC(=O)c2cccc(COc3ccccc3)c2)c1	–	–	–	61	72
Cc1ccc2nc(SCC(=O)Nc3ccc(F)c([N+](=O)[O-])c3)[nH]c2c1	–	–	–	62.1	68.4
Cc1ccc(NC(=O)c2cc([N+](=O)[O-])ccc2N2CCOCC2)cc1C	–	–	–	74	78
COc1ccc(C2c3c(ccc4ccccc34)Oc3ncn4nc(-c5ccco5)nc4c32)cc1 (stereo not given)	–	–	–	72	–
O=C1[C@H]2[C@@H](c3ccc(F)cc3)N3C(=O)N(c4ccccc4)C(=O)[C@@]3(Cc3ccccc3)[C@H]2C(=O)N1C1CCCCC1	–	–	–	58.6	35.8
CC(=O)c1ccc(N2CCN(c3ccc4cc(S(=O)(=O)N5CCC(C)CC5)ccc4n3)CC2)cc1	–	–	–	–	·
Cc1c([N+](=O)[O-])cc(S(=O)(=O)Nc2ccc(-c3ccc(N4CCCC4)nn3)cc2)cc1[N+](=O)[O-]	–	–	–	87	90
Cn1cc([N+](=O)[O-])c(C(=O)Nc2ccc(C3CCCCC3)cc2)n1	–	–	–	52	–
Cc1ccc2c(c1)c1ccc3c(c1n2C)C(=O)C=CC3=O	·	–	–	54	–
C[C@@H]1CN([C@H](C)CO)S(=O)(=O)c2ccc(C#Cc3ccccc3F)cc2O[C@@H]1CN(C)C(=O)Cc1ccccc1	·	·	–	69.9	41.4
C[C@]12C(=O)N(c3ccc(Br)cc3)C(=O)N1[C@H]1c3ccccc3OC[C@@H]1[C@H]2c1ccccc1	·	–	–	85	–
COc1cc(S(=O)(=O)Nc2ccc(C)cc2)ccc1N=Cc1c(C)[nH]n(-c2ccccc2)c1=O	–	–	–	55	–
COCc1cc(C)nc(SCC(=O)Nc2ccc3c(c2)OCO3)c1C#N	–	–	–	–	·

Bioassay records: PubChem BioAssay, several laboratories
